Measured values of several laboratories.
Each line is one published result; the experiments were not run side by side.
Target: Bone morphogenetic protein receptor type-2 (BMPR2, Homo sapiens, UniProt Q13873)
One construct used (Q13873 27-1038): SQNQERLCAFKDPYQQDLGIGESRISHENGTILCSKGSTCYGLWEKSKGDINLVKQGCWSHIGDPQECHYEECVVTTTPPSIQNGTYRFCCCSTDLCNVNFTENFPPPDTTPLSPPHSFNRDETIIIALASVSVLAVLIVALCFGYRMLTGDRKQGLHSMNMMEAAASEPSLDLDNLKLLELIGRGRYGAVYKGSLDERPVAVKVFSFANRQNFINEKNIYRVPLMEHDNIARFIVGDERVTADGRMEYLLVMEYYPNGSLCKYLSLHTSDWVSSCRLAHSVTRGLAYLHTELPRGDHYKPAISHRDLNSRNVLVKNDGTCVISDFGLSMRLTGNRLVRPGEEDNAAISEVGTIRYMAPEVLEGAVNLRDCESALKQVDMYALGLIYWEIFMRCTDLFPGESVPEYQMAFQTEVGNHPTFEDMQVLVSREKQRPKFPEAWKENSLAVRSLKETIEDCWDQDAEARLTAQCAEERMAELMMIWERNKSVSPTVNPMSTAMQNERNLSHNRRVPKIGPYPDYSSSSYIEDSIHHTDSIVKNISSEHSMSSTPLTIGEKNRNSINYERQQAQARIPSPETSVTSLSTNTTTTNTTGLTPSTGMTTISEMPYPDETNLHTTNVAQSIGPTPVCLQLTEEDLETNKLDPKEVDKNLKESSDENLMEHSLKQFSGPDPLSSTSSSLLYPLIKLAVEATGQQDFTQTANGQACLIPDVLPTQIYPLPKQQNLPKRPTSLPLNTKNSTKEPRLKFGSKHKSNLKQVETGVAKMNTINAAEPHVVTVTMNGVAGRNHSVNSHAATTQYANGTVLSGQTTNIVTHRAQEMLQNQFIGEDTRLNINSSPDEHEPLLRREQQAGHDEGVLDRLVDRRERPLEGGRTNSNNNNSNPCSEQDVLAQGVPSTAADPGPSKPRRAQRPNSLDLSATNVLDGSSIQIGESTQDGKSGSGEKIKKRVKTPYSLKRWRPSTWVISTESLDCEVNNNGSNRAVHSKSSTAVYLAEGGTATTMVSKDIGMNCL

| SMILES | assay | setting | measurement | value |
| --- | --- | --- | --- | --- |
| CC(C)(O)[C@H]1CC[C@H](Nc2ccc3ncc(-c4cccc(C(F)(F)F)c4)n3n2)CC1 | enzyme activity, inhibitor | 1 µM | remaining activity | 37.3% |
| Cc1sc(C(=O)NC2COC2)cc1-n1cc(NC(=O)Nc2c(F)cccc2Cl)cn1 | enzyme activity, inhibitor | 10 µM | remaining activity | 84.5% |
| Cc1nccc(COC(=O)N2C[C@@H]3[C@@H](CNC(=O)c4ccc5[nH]nnc5c4)[C@@H]3C2)n1 | cell-free assay, competition with immobilised ligand | 1 µM | remaining binding | 81% |
| O=C(Nc1cnn(-c2csc(C(=O)NC3COC3)c2)c1)Nc1ccccc1Cl | enzyme activity, inhibitor | 5 µM | remaining activity | 110% |
| Cn1c2c(c3ccc(Cl)c(Cl)c31)C(C#N)C1(CCOCC1)NC2=O (stereo not shown) | thermal stability, DSF | 10 µM | ΔTm | 0.9 °C |
| Cn1cncc1C1=CN(c2ncnc3[nH]cnc23)CCS1 | enzyme activity, inhibitor, radiometric | 50 nM | inhibition | 21.3% |
| CS(=O)(=O)Nc1cccc(-c2csc(NC(=O)CSc3nc4nccnc4c(=O)n3CCc3ccccc3)n2)c1 | enzyme activity, inhibitor | 10 µM | inhibition | 3% |
| N#CC1c2c([nH]c3c(Cl)c(Cl)ccc23)C(=O)NC12CCCCC2 (racemic) | thermal stability, DSF | 10 µM | ΔTm | 0.7 °C |
| COc1cc(-c2cn(C3CCc4c(F)cccc4N(CC(F)(F)F)C3=O)nn2)ccc1-n1cnc(C)c1 (stereo not shown) | cell-free assay, competition with immobilised ligand | 1 µM | remaining binding | 100% |
| Cc1ccc(C(=O)Nc2ccc(CN3CCN(C)CC3)c(C(F)(F)F)c2)cc1C#Cc1cnc2cccnn12 | cell-free assay | 23.5 nM | remaining signal | 98% |
| Cn1c2c(c3ccc(Cl)c(Cl)c31)C(C#N)C(C)(C)NC2=O (stereo not shown) | thermal stability, DSF | 10 µM | ΔTm | 1.4 °C |
| O=C(NCCCC1CCCCC1)c1ccc(CNC(=O)c2cnn(-c3ccccc3)c2C(F)(F)F)cc1 | cell-free assay, competition with immobilised ligand | 0.1 µM | remaining binding | 100% |
| Nc1ncnc2occ(-c3ccc(NC(=O)Nc4cc(C(F)(F)F)ccc4F)cc3)c12 | cell-free assay | 20 µM | remaining signal | 60% |
